The structures appear in SMILES notation. The source made the active and inactive calls. The calls are words filed in the database; no cut-off is given here.

For this test, the system named is Arabidopsis. The test can be described thus: Inhibition of indole-3-acetic acid-induced GUS reporter gene expression in Arabidopsis BA3 at 50 uM after 5 hrs. It counts as functional, organism-based. In short, it runs like this:
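Arabidopsis BA3::GUS seedlings (GUS under an auxin-responsive promoter) were grown vertically for 5 days under continuous light. They were moved into GM (0.5x MS salts, 1% sucrose, B5 vitamins, 0.2 g/L MES, pH 5.8) holding 50 µM derivative plus 1 µM IAA for 5 h. GUS was then stained histochemically with 1 mM X-Gluc at 37 °C for 3–4 h.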
In general terms: A reporter such as luciferase makes a cellular process visible.
`Oc1cc(-c2ccccc2)c(OCCCCCl)c(O)c1-c1ccccc1`: the result was Active.

Consider `CCCCOc1ccc(-c2cc(O)c(-c3ccccc3)c(O)c2O[C@@H]2O[C@H](CO)[C@@H](O)[C@H](O)[C@H]2O)cc1`, for which the outcome was inactive.

For `Oc1cc(-c2ccccc2)c(OCC2CC2)c(O)c1-c1ccccc1`, the outcome was inactive. Regarding `CC(=O)OC[C@H]1O[C@@H](Oc2c(-c3ccccc3)cc(O)c(-c3ccccc3)c2O)[C@H](OC(C)=O)[C@@H](OC(C)=O)[C@@H]1OC(C)=O`, the outcome was inactive. Consider `CCCCOc1c(-c2ccccc2)cc(O)c(-c2ccccc2)c1O`, for which the outcome was Active.

As for `CCCCCCOc1c(-c2ccccc2)cc(O)c(-c2ccccc2)c1O`, the outcome was inactive.

For `CCCOc1c(-c2ccccc2)cc(O)c(-c2ccccc2)c1O`, the result was Active. To `OC[C@H]1O[C@@H](Oc2c(-c3ccccc3)cc(O)c(-c3cccc4ccccc34)c2O)[C@H](O)[C@@H](O)[C@@H]1O` (single isomer, unassigned) belongs “inactive”. Take `OC[C@H]1O[C@@H](Oc2cc(-c3ccccc3)c(O)cc2-c2ccccc2)[C@H](O)[C@@H](O)[C@@H]1O`: the outcome was Active. As for `CC(C)COc1c(-c2ccccc2)cc(O)c(-c2ccccc2)c1O`, the outcome was inactive.

`OC[C@H]1O[C@@H](Oc2c(O)cc(O)cc2-c2ccccc2)[C@H](O)[C@@H](O)[C@@H]1O`: the outcome was inactive. As to `CCOC(=O)CCCCOc1ccc(-c2cc(O)c(-c3ccccc3)c(O)c2O[C@@H]2O[C@H](CO)[C@@H](O)[C@H](O)[C@H]2O)cc1`, the outcome was inactive.

Take `COCOc1c(-c2ccccc2)cc(O)c(-c2ccccc2)c1O`: the result was Active. On to `CCOc1c(-c2ccccc2)cc(O)c(-c2ccccc2)c1O`, for which the result was Active. As for `COC(=O)c1ccc(-c2cc(O)c(-c3ccccc3)c(O)c2O[C@@H]2O[C@H](CO)[C@@H](O)[C@H](O)[C@H]2O)cc1`, the outcome was inactive.

`Oc1cc(-c2ccccc2)c(OCC2CCCCC2)c(O)c1-c1ccccc1`: the outcome was inactive. With `OC[C@H]1O[C@@H](Oc2ccc(O)c(-c3ccccc3)c2O)[C@H](O)[C@@H](O)[C@@H]1O`, the outcome was inactive. With `CCCCCOc1c(-c2ccccc2)cc(O)c(-c2ccccc2)c1O`, the result was Active. With `COc1cc(-c2ccccc2)c(O[C@H]2O[C@@H](CO)[C@H](O)[C@@H](O)[C@@H]2O)c(O)c1-c1ccccc1`, the result was inactive. As to `Cc1ccc(-c2c(O)cc(-c3ccccc3)c(O[C@@H]3O[C@H](CO)[C@@H](O)[C@H](O)[C@H]3O)c2O)cc1`, the outcome was inactive.

As to `CCCCOc1ccc(-c2c(O)cc(-c3ccccc3)c(O[C@@H]3O[C@H](CO)[C@@H](O)[C@H](O)[C@H]3O)c2O)cc1`, the result was inactive. Turning to `COc1c(O[C@@H]2O[C@H](CO)[C@@H](O)[C@H](O)[C@H]2O)c(-c2ccccc2)cc(O)c1-c1ccccc1`, the result was inactive.
